In ChEMBL document CHEMBL4270636, “5'-Chloro-2,2'-dihydroxychalcone and related flavanoids as treatments for prostate cancer” (Eur J Med Chem, 2018):
pIC50: −log10 of the molar value. The source made the active and inactive calls. The rule behind the calls is not given here.

How the values were obtained:
[1] = test system: Androgen receptor (Homo sapiens), P10275 [UNDEFINED MUTATION]; settings: at 3 to 10 µM
PC-3 [2] = assay: Antiproliferative activity against human PC3 cells assessed as reduction in cell growth treated every 2 days for 4 days by hemocytometry; assay type: functional, cell-based
[3] = target: T1, Androgen receptor (Homo sapiens) (UniProt P10275); assay: Antagonist activity at AR (unknown origin) expressed in human PC3 cells assessed as reduction in DHT-induced transcriptional activation at 3 to 10 uM after 24 hrs by luciferase reporter gene assay; assay type: cell-based
T1 sequence (whole entry): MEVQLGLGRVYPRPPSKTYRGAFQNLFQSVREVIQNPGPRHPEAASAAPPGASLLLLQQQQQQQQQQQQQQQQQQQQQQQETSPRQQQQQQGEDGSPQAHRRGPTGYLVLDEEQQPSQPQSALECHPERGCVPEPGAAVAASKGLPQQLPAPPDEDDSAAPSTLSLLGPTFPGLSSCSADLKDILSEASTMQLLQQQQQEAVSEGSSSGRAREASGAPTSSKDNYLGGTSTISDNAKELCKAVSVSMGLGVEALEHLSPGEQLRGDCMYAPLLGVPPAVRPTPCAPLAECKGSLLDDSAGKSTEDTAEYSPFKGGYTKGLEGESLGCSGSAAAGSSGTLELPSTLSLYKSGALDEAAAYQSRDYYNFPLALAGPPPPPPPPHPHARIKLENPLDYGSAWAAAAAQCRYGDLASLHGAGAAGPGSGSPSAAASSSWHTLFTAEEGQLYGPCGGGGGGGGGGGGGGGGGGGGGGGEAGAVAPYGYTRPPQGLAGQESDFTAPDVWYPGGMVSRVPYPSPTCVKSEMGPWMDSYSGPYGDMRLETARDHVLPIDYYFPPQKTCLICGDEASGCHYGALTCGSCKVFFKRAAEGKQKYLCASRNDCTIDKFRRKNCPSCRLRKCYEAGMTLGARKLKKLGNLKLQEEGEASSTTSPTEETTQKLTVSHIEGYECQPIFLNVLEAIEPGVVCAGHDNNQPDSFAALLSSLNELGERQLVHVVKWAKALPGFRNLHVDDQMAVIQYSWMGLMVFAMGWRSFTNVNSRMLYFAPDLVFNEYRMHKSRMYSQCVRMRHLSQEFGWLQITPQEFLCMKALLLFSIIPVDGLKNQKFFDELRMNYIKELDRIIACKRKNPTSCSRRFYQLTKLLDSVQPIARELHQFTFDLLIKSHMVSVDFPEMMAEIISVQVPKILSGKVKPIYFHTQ
Method in brief: (§1)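 PC-3 cells (AR-negative) co-transfected with wild-type or AR-V7 expression vector plus PSA promoter-luciferase reporter (pGL3PSAp-5.8, 0.5 ug/well); seeded 50,000/well, transfected after 24 h, treated with compounds ± 1 nM DHT for 24 h from 24 h post-transfection; lysed cells read for luciferase activity by luminometer.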

Androgen receptor = target: T2, Androgen receptor (Homo sapiens, UniProt P10275); assay: Antagonist activity at AR in human LNCAP cells assessed as reduction in DHT-induced transcriptional activation after 24 hrs by luciferase reporter gene assay; assay type: cell-based
T2 sequence (P10275 whole entry): T1 sequence (whole entry)

[4] = target: T1, Androgen receptor (Homo sapiens); assay: Antagonist activity at AR in human LNCAP cells assessed as reduction in DHT-induced cell growth at 1 to 3 uM treated for every 2 days for 4 days by hemocytometry; assay type: cell-based
DU-145 = assay: Antiproliferative activity against human DU145 cells assessed as reduction in cell growth treated every 2 days for 4 days by hemocytometry; assay type: functional, cell-based
Homo sapiens [5] = species: Homo sapiens; assay: Antiproliferative activity against human LNCaP-SF cells assessed as reduction in cell growth at 10 uM treated every 2 days for 4 days by hemocytometry; assay type: functional, cell-based
Method in brief: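 LNCaP-SF castration-resistant subline cultured 4 days with compound at stated concentrations, with or without 0.1 nM DHT; growth assessed by cell counting.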

LNCaP [6] = assay: Antiproliferative activity against human LNCAP cells assessed as reduction in cell growth at 10 uM treated every 2 days for 4 days by hemocytometry; assay type: functional, cell-based
LNCaP [7] = assay: Antiproliferative activity against human LNCAP cells assessed as reduction in cell growth treated every 2 days for 4 days by hemocytometry; assay type: functional, cell-based
PC-3 [8] = assay: Cell cycle arrest in human PC3 cells assessed as accumulation at G2/M phase at 200 nM after 24 hrs by propidium iodide staining based flow cytometry; assay type: functional
A549 [9] = assay: Cell cycle arrest in human A549 cells assessed as accumulation at Sub-G1 phase at 3 times IC50 after 24 to 48 hrs by propidium iodide staining based flow cytometry; assay type: functional
MDA-MB-231 = assay: Antiproliferative activity against human MDA-MB-231 cells assessed as reduction in cell growth after 72 hrs by sulforhodamine B assay; assay type: functional, cell-based; settings: MDA-MB-231, 72 h
PC-3 [10] = assay: Antitumor activity against human PC3 cells xenografted in C.B-17 SCID mouse assessed as tumor growth inhibition at 30 mg/kg, ip administered every 4 days measured during compound dosing; assay type: functional, organism-based
Method in brief: (§2)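 Male C.B-17 scid mice (purchased at 7 weeks) given 2.0×10⁶ PC-3 cells in 50% matrigel subcutaneously on dorsal side at 8 weeks; at ~50 mm³ tumor, randomized into groups of 5, dosing from second day at 30 mg/kg i.p. every 4 days; tumor volume and body weight followed; mean ± SD.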

[11] = Antiproliferative activity against human DU145-TxR cells assessed as reduction in cell growth treated every 2 days for 4 days by hemocytometry; assay type: functional, cell-based
MCF7 = assay: Antiproliferative activity against human MCF7 cells assessed as reduction in cell growth after 72 hrs by sulforhodamine B assay; settings: MCF7, 72 h
[12] = Antiproliferative activity against human KBVIN cells assessed as reduction in cell growth after 72 hrs by sulforhodamine B assay; assay type: functional, cell-based
KB = assay: Antiproliferative activity against human KB cells assessed as reduction in cell growth after 72 hrs by sulforhodamine B assay
A549 [13] = assay: Cell cycle arrest in human A549 cells assessed as accumulation at G1 phase at 3 times IC50 after 24 to 48 hrs by propidium iodide staining based flow cytometry; assay type: functional
A549 [14] = assay: Antiproliferative activity against human A549 cells assessed as reduction in cell growth after 72 hrs by sulforhodamine B assay; settings: A549, 72 h
[15] = Antiproliferative activity against human PC3/TxR/CxR cells assessed as reduction in cell growth treated every 2 days for 4 days by hemocytometry; assay type: functional, cell-based
[16] = Antiproliferative activity against human DU145/TxR/CxR cells assessed as reduction in cell growth treated every 2 days for 4 days by hemocytometry; assay type: functional, cell-based; settings: DU-145
[17] = test system: Androgen receptor (Homo sapiens), P10275 [UNDEFINED MUTATION]; assay: Antagonist activity at AR V7 mutant (unknown origin) expressed in human PC3 cells assessed as reduction in DHT-induced transcriptional activation after 24 hrs by luciferase reporter gene assay; assay type: cell-based
Method in brief: as §1

Mus musculus = assay: Toxicity in C.B-17 SCID mouse xenografted with human PC3 cells assessed as body weight loss at 30 mg/kg, ip administered every 4 days; assay type: organism-based; settings: in vivo, 96 h
Method in brief: as §2

[18] = Antiproliferative activity against human PC3-TxR cells assessed as reduction in cell growth treated every 2 days for 4 days by hemocytometry; assay type: functional, cell-based
Homo sapiens [19] = species: Homo sapiens; assay: Induction of microtubule depolymerization in human PC3 cells at 2 times IC50 after 24 hrs by […] microscopic analysis; assay type: cell-based
PC-3 [20] = assay: Cell cycle arrest in human PC3 cells assessed as accumulation at Sub-G1 phase at 2 times IC50 after 24 to 48 hrs by propidium iodide staining based flow cytometry; assay type: functional
A549 [21] = assay: Cell cycle arrest in human A549 cells assessed as accumulation at G2/M phase at 3 times IC50 after 24 to 48 hrs by propidium iodide staining based flow cytometry; assay type: functional

## O=C1CC(c2ccccc2O)Oc2ccccc21 (stereo not given) [2'-HYDROXY-FLAVANONE]
[1]
  inhibition: inactive
PC-3 [2]
  pIC50: 5.59
[3]
  inhibition: Active
Androgen receptor
  pIC50: > 6.00
[4]
  Activity: Active
DU-145
  pIC50: 5.39
Homo sapiens [5]
  Activity: Active
LNCaP [6]
  Activity: Active
LNCaP [7]
  pIC50: 5.26

## COc1ccc2c(c1)C(=O)CC(c1ccccc1OC)O2 (stereo not given)
Androgen receptor
  pIC50: < 5.00

## O=C(/C=C/c1ccccc1O)c1cc(I)ccc1O
Androgen receptor
  pIC50: 5.79

## O=C(/C=C/c1ccccc1O)c1cc(F)ccc1O
Androgen receptor
  pIC50: 5.85

## O=C1CC(c2ccccc2O)Oc2ccc(I)cc21 (stereo not given)
Androgen receptor
  pIC50: 5.37

## COCOc1ccccc1/C=C/C(=O)c1cc(F)ccc1O
Androgen receptor
  pIC50: < 5.00

## O=C(/C=C/c1ccc(O)cc1)c1cc(Cl)ccc1O
Androgen receptor
  pIC50: 5.23

## O=C(/C=C/c1ccccc1O)c1cc(Br)ccc1O
Androgen receptor
  pIC50: 5.06

## COc1ccccc1/C=C/C(=O)c1cc(I)ccc1O
Androgen receptor
  pIC50: 5.76

## COc1ccccc1/C=C/C(=O)c1ccccc1O
Androgen receptor
  pIC50: 5.46

## COc1ccc2oc(-c3ccccc3OC)cc(=O)c2c1
Androgen receptor
  pIC50: 5.21

## CCOc1ccccc1/C=C/C(=O)c1cc(Br)ccc1O
Androgen receptor
  pIC50: 5.28

## O=C1CC(c2ccccc2O)Oc2cc(O)ccc21 (stereo not given)
Androgen receptor
  pIC50: < 5.00

## O=c1cc(-c2ccccc2O)oc2ccccc12
Androgen receptor
  pIC50: > 6.00
LNCaP [7]
  pIC50: < 5.00

## O=C1CC(c2ccccc2O)Oc2c(Br)cc(Br)cc21 (stereo not given)
Androgen receptor
  pIC50: 5.45

## O=C1CC(c2ccccc2O)Oc2ccc(Br)cc21 (stereo not given)
Androgen receptor
  pIC50: 5.75

## CNC(=O)c1ccc(N2C(=S)N(c3ccc(C#N)c(C(F)(F)F)c3)C(=O)C2(C)C)cc1F
LNCaP [6]
  Activity: inactive

## O=C(/C=C/c1ccc2c(c1)OCO2)c1cc(Cl)ccc1O
Androgen receptor
  pIC50: 5.36

## COc1ccc(/C=C/C(=O)c2cc(Cl)ccc2O)cc1OC
Androgen receptor
  pIC50: 5.28

## CCCOc1ccccc1/C=C/C(=O)c1cc(Br)ccc1O
Androgen receptor
  pIC50: 5.40

## CC(C)Oc1ccccc1/C=C/C(=O)c1cc(Br)ccc1O
PC-3 [2]
  pIC50: 5.38
Androgen receptor
  pIC50: > 6.00
DU-145
  pIC50: 5.30
LNCaP [7]
  pIC50: 5.38

## O=C1CC(c2ccccc2O)Oc2ccc(Cl)cc21 (stereo not given)
Androgen receptor
  pIC50: 5.77

## COc1ccc(/C=C\c2cc(OC)c(OC)c(OC)c2)cc1O
PC-3 [8]
  Activity: Active

## COc1ccc(O)c(C(=O)/C=C/c2ccccc2OC)c1
PC-3 [2]
  pIC50: 5.13
Androgen receptor
  pIC50: > 6.00
DU-145
  pIC50: < 5.00
LNCaP [7]
  pIC50: 5.14

## COc1ccccc1/C=C/C(=O)c1cc(F)ccc1O
Androgen receptor
  pIC50: 5.30

## O=C(/C=C/c1ccccc1O)c1cc(Br)cc(Br)c1O
Androgen receptor
  pIC50: 5.54

## O=C(/C=C/c1ccccc1)c1cc(Cl)ccc1O
Androgen receptor
  pIC50: 5.82

## COc1ccccc1/C=C/C(=O)c1cc(Cl)ccc1O
Androgen receptor
  pIC50: < 5.00

## O=C1CC(c2ccccc2O)Oc2ccc(O)cc21 (stereo not given)
Androgen receptor
  pIC50: 5.56

## O=C(/C=C/c1ccccc1O)c1cc(Cl)ccc1O
A549 [9]
  Activity: inactive
MDA-MB-231
  pIC50: 5.29
PC-3 [2]
  pIC50: 5.82
[3]
  inhibition: Active
PC-3 [10]
  TGI: Active
Androgen receptor
  pIC50: > 6.00
[11]
  pIC50: 5.13
MCF7
  pIC50: 5.31
[12]
  pIC50: 5.31
KB
  pIC50: 5.30
[4]
  Activity: Active
A549 [13]
  Activity: Active
A549 [14]
  pIC50: 5.04
[15]
  pIC50: 5.39
[16]
  pIC50: 5.27
[17]
  inhibition: Dose-dependent effect
DU-145
  pIC50: 5.35
Homo sapiens [5]
  Activity: Active
Mus musculus
  Activity: Non-Toxic
LNCaP [6]
  Activity: Active
[18]
  pIC50: > 5.52
Homo sapiens [19]
  Activity: Active
LNCaP [7]
  pIC50: 5.45
PC-3 [20]
  Activity: Active

## O=C1CC(c2ccccc2O)Oc2cc(O)cc(O)c21 (stereo not given)
Androgen receptor
  pIC50: < 5.00

## COc1cc(/C=C/C(=O)c2cc(Cl)ccc2O)ccc1O
Androgen receptor
  pIC50: 5.23

## COc1ccc2c(c1)OC(c1ccccc1O)CC2=O (stereo not given)
Androgen receptor
  pIC50: < 5.00

## COc1ccccc1/C=C/C(=O)c1cc(Br)ccc1O
A549 [9]
  Activity: inactive
MDA-MB-231
  pIC50: 5.01
PC-3 [2]
  pIC50: 5.74
[3]
  inhibition: Active
PC-3 [10]
  TGI: inactive
Androgen receptor
  pIC50: > 6.00
[11]
  pIC50: 5.35
MCF7
  pIC50: 4.85
[12]
  pIC50: 4.95
KB
  pIC50: 4.79
[4]
  Activity: Active
A549 [14]
  pIC50: 5.07
[15]
  pIC50: 5.43
[16]
  pIC50: 5.29
[17]
  inhibition: Dose-dependent effect
A549 [21]
  Activity: Active
DU-145
  pIC50: 5.21
Homo sapiens [5]
  Activity: Active
LNCaP [6]
  Activity: Active
[18]
  pIC50: 5.42
LNCaP [7]
  pIC50: 5.30
PC-3 [20]
  Activity: Active

## CC(=O)O[C@H]1C(=O)[C@@]2(C)[C@H]([C@H](OC(=O)c3ccccc3)[C@]3(O)C[C@H](OC(=O)[C@H](O)[C@@H](NC(=O)c4ccccc4)c4ccccc4)C(C)=C1C3(C)C)[C@]1(OC(C)=O)CO[C@@H]1C[C@@H]2O [PACLITAXEL]
MDA-MB-231
  pIC50: 8.02
[12]
  pIC50: 5.76
